# Results from ChEMBL document CHEMBL4229344 (Eur J Med Chem, 2018).
# What was measured:
# [1] = Cytotoxicity against mouse BA/F3 cells after 72 hrs by CellTiter-Glo or CCK-8 assay; format: cell-based, BaF3
# Summary of the method: (§1)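 Parental BaF3 or IL-3-independent TEL-kinase BaF3 lines, made by retroviral infection and puromycin selection, grown in RPMI 1640 with 10% FBS. Cells seeded at 1–3 × 10^4 cells/mL with serial compound concentrations for 72 h. Viability read by CellTiter-Glo luminescence or CCK-8 absorbance at 450/655 nm and normalised to DMSO. GI50 obtained by triplicate testing with linear regression. Selectivity is the ratio of the two GI50 values.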
# [2] = biological target: Platelet-derived growth factor receptor beta (Homo sapiens, UniProt P09619); assay: Inhibition of TEL-fused PDGFRbeta (unknown origin) expressed in mouse BA/F3 cells assessed as growth inhibition after 72 hrs by CellTiter-Glo or CCK-8 assay; format: cell-based; summary of the method: as §1
# Platelet-derived growth factor receptor beta, sequence (P09619 whole entry, the tested form may be a part): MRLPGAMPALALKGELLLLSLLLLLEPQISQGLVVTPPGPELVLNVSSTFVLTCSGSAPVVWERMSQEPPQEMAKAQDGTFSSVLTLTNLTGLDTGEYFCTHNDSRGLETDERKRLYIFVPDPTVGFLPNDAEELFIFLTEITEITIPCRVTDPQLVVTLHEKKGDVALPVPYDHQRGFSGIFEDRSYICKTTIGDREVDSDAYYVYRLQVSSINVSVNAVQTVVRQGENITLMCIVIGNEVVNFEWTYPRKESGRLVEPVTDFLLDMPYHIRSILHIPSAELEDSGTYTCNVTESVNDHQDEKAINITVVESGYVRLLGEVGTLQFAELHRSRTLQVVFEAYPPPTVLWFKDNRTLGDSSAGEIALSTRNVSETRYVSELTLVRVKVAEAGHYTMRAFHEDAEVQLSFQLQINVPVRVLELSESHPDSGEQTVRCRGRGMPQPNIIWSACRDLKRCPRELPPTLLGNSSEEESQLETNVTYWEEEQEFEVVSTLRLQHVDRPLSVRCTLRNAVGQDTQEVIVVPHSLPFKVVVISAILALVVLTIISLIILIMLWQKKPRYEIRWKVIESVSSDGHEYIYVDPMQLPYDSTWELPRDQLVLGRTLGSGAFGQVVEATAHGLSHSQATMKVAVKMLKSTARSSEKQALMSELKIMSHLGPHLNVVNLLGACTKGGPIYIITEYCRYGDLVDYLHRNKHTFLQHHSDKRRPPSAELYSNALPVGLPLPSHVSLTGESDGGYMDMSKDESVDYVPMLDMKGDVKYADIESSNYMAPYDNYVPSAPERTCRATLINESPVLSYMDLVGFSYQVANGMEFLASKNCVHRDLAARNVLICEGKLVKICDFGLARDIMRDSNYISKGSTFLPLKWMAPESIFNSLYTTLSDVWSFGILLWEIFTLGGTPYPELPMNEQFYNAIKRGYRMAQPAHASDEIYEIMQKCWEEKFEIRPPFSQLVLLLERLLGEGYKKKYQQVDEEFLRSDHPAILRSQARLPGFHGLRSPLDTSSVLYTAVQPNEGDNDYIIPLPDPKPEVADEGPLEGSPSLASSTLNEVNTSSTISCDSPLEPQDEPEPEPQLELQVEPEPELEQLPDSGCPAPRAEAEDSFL
# [3] = biological target: Platelet-derived growth factor receptor alpha (Homo sapiens, UniProt P16234)
# Platelet-derived growth factor receptor alpha, sequence (P16234 whole entry): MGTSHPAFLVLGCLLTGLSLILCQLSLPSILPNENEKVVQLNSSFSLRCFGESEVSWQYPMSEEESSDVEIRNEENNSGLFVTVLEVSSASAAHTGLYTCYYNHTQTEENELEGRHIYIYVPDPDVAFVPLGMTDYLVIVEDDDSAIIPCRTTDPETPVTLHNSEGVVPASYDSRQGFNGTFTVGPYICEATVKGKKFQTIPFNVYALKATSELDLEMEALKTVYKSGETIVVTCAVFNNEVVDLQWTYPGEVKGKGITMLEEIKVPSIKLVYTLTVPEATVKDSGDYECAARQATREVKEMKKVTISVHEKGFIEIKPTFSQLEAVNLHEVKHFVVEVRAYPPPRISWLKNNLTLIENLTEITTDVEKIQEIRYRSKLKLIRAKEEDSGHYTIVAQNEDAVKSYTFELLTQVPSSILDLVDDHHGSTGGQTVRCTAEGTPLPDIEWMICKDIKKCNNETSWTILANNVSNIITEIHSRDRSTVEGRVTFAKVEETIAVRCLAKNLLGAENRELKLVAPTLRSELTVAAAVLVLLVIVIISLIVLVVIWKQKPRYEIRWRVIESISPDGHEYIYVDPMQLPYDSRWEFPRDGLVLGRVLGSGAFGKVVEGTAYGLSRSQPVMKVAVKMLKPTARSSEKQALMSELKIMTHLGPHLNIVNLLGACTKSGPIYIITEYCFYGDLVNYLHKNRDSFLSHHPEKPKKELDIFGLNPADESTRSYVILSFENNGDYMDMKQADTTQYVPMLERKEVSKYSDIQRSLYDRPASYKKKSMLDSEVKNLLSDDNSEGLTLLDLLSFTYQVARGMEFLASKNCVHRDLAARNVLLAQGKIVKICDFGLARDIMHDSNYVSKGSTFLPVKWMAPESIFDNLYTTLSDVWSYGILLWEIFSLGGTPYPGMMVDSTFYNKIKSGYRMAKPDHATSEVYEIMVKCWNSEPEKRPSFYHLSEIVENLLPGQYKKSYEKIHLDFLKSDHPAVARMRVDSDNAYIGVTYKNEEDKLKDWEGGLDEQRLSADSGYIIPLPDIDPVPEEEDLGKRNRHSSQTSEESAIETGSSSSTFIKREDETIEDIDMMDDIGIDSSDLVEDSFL
# [4] = biological target: Vascular endothelial growth factor receptor 2 (Homo sapiens) (UniProt P35968)
# Vascular endothelial growth factor receptor 2 (Homo sapiens), sequence (P35968 whole entry, the tested form may be a part): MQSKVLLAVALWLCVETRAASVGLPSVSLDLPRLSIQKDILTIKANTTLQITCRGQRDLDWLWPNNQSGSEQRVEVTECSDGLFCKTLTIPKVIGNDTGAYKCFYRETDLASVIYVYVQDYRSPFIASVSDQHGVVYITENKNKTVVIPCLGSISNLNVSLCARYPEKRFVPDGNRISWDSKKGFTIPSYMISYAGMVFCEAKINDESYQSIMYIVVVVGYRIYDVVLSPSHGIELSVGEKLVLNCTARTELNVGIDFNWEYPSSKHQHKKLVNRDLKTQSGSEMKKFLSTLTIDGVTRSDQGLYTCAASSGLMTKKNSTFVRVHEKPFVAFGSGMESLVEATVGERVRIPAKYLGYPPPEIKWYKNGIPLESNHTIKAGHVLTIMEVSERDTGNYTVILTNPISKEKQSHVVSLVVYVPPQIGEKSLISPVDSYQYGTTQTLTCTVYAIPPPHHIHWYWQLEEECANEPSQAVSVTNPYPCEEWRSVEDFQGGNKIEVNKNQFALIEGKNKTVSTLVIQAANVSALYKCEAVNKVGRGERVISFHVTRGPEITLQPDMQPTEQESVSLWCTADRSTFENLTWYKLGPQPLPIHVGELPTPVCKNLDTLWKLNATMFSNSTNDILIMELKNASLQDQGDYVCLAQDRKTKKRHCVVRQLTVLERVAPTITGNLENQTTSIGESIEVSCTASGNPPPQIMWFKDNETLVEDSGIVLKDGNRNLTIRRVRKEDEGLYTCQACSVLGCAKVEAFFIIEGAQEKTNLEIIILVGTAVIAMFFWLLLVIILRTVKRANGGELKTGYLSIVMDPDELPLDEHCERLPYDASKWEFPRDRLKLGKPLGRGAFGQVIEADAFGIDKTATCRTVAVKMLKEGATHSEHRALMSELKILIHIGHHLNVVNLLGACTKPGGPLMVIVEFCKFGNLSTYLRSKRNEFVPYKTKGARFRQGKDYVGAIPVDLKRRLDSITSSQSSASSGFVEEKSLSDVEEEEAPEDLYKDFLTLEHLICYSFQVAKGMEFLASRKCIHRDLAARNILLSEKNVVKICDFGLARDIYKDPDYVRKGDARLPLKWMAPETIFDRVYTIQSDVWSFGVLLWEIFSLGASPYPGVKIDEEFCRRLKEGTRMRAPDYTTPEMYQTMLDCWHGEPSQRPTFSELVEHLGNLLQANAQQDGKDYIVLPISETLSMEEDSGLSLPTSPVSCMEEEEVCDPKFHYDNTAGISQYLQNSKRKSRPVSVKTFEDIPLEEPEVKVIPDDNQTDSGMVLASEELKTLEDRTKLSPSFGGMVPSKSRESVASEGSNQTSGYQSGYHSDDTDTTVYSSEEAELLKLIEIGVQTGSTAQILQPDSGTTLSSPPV
# [5] = biological target: Mast/stem cell growth factor receptor Kit (Homo sapiens, UniProt P10721); assay: Inhibition of TEL-fused c-KIT (unknown origin) expressed in mouse BA/F3 cells assessed as growth inhibition after 72 hrs by CellTiter-Glo or CCK-8 assay; format: cell-based; summary of the method: as §1
# Mast/stem cell growth factor receptor Kit, sequence (P10721 whole entry, the tested form may be a part): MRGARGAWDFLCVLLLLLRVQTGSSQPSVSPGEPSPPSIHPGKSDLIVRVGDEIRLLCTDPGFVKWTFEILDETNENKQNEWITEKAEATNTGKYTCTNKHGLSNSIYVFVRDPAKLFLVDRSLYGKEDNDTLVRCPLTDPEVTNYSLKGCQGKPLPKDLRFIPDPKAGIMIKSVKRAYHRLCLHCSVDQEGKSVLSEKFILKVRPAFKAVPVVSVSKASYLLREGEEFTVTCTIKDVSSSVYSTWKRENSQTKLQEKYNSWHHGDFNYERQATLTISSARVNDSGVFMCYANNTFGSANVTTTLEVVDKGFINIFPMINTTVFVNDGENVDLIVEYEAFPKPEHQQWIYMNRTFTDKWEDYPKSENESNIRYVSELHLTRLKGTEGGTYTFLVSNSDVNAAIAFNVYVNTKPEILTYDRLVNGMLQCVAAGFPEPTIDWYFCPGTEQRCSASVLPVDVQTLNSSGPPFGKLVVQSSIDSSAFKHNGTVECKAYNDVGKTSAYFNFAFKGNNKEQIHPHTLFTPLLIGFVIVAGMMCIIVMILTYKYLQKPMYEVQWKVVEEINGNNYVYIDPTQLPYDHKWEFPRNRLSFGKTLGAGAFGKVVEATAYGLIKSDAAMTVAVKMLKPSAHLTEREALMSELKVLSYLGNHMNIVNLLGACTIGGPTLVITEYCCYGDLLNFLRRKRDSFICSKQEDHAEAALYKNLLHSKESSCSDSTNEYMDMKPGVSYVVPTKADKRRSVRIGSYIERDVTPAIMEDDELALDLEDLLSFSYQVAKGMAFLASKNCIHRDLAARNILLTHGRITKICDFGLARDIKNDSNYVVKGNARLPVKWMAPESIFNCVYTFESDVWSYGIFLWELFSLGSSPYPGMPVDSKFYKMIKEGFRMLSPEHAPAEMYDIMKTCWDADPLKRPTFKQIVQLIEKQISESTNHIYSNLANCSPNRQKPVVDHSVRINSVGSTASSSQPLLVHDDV
# Homo sapiens = organism: Homo sapiens; assay: Selectivity index, ratio of GI50 for TEL-fused PDGFRbeta (unknown origin) expressed in mouse BA/F3 cells to GI50 for TEL-fused PDGFRalpha (unknown origin) expressed in mouse BA/F3 cells; format: cell-based; summary of the method: as §1
GI50 [2],GI50 [3],GI50 [4],GI50 [5],Compound,GI50 at 72 h [1],RatioGI50 (Homo sapiens)
125 nM,24 nM,4880 nM,5000 nM,Cc1ccc(NC(=O)c2ccc(CNCCN(C)C)cc2)cc1Nc1nccc(-c2cccnc2)n1,> 10000 nM,–
221 nM,15 nM,3220 nM,2920 nM,CCC(=O)NCc1cccc(C(=O)Nc2ccc(C)c(Nc3nccc(-c4cccnc4)n3)c2)c1,4750 nM,–
231 nM,39 nM,> 10000 nM,104 nM,CCC(=O)Nc1cc(C(=O)Nc2ccc(C)c(Nc3nccc(-c4cccnc4)n3)c2)cc(C(F)(F)F)c1,> 10000 nM,–
350 nM,11 nM,> 10000 nM,> 10000 nM,C=CC(=O)N(CCN(C)C)Cc1ccc(C(=O)Nc2ccc(C)c(Nc3nccc(-c4cccnc4)n3)c2)cc1,> 10000 nM,> 30
3880 nM,363 nM,> 10000 nM,> 10000 nM,Cc1ccc(NC(=O)c2ccc(CN(CCO)C(=O)CN(C)C)cc2)cc1Nc1nccc(-c2cccnc2)n1,> 10000 nM,–
48 nM,13 nM,1560 nM,580 nM,C=CS(=O)(=O)NCc1ccc(C(=O)Nc2ccc(C)c(Nc3nccc(-c4cccnc4)n3)c2)cc1,7710 nM,–
583 nM,13 nM,882 nM,426 nM,Cc1ccc(NC(=O)c2ccc(NC(=O)c3cccnc3)cc2)cc1Nc1nccc(-c2cccnc2)n1,1700 nM,–
173 nM,8 nM,1570 nM,1530 nM,C=CC(=O)Nc1cccc(C(=O)Nc2ccc(C)c(Nc3nccc(-c4cccnc4)n3)c2)c1,2480 nM,–
219 nM,54 nM,8540 nM,> 10000 nM,C/C=C/C(=O)N(CCN(C)C)Cc1ccc(C(=O)Nc2ccc(C)c(Nc3nccc(-c4cccnc4)n3)c2)cc1,> 10000 nM,–
757 nM,–,2030 nM,2940 nM,C=CC(=O)Nc1ccc(C(=O)Nc2ccc(C)c(Nc3nccc(-c4cccnc4)n3)c2)cc1,5600 nM,–
161 nM,59 nM,> 10000 nM,300 nM,C=CC(=O)NCc1ccc(C(=O)Nc2ccc(C)c(Nc3nccc(-c4cccnc4)n3)c2)cc1C(F)(F)F,> 10000 nM,–
90 nM,25 nM,4760 nM,5750 nM,CCCC(=O)N(CCN(C)C)Cc1ccc(C(=O)Nc2ccc(C)c(Nc3nccc(-c4cccnc4)n3)c2)cc1,> 10000 nM,–
201 nM,14 nM,> 10000 nM,6220 nM,CCC(=O)NCc1ccc(C(=O)Nc2ccc(C)c(Nc3nccc(-c4cccnc4)n3)c2)cc1,> 10000 nM,–
98 nM,13 nM,3340 nM,250 nM,C=CC(=O)Nc1cc(C(=O)Nc2ccc(C)c(Nc3nccc(-c4cccnc4)n3)c2)cc(C(F)(F)F)c1,5460 nM,–
82 nM,5 nM,3410 nM,66 nM,Cc1ccc(NC(=O)c2ccc(CNC(=O)c3cccnc3)c(C(F)(F)F)c2)cc1Nc1nccc(-c2cccnc2)n1,8330 nM,–
230 nM,19 nM,5740 nM,3940 nM,C=CC(=O)N(CCC(C)C)Cc1ccc(C(=O)Nc2ccc(C)c(Nc3nccc(-c4cccnc4)n3)c2)cc1,5620 nM,–

GI50 [2],GI50 [3],GI50 [4],GI50 [5],Compound,GI50 at 72 h [1],RatioGI50 (Homo sapiens)
9200 nM,120 nM,> 10000 nM,> 10000 nM,Cc1ccc(NC(=O)c2ccc(CN(CCN(C)C)C(=O)CN(C)C)cc2)cc1Nc1nccc(-c2cccnc2)n1,> 10000 nM,–
3020 nM,353 nM,> 10000 nM,> 10000 nM,Cc1ccc(NC(=O)c2ccc(CN(CCO)C(=O)c3cccnc3)cc2)cc1Nc1nccc(-c2cccnc2)n1,> 10000 nM,–
504 nM,36 nM,> 10000 nM,> 10000 nM,CCC(=O)N(CCN(C)C)Cc1ccc(C(=O)Nc2ccc(C)c(Nc3nccc(-c4cccnc4)n3)c2)cc1,> 10000 nM,14
207 nM,56 nM,> 10000 nM,> 10000 nM,Cc1ccc(NC(=O)c2ccc(CN(CCN(C)C)C(=O)c3cccs3)cc2)cc1Nc1nccc(-c2cccnc2)n1,> 10000 nM,–
699 nM,33 nM,> 10000 nM,> 10000 nM,CCN(CC)CCN(Cc1ccc(C(=O)Nc2ccc(C)c(Nc3nccc(-c4cccnc4)n3)c2)cc1)C(=O)c1cccnc1,> 10000 nM,–
155 nM,–,–,> 10000 nM,C=CC(=O)NCc1ccc(C(=O)Nc2ccc(C)c(Nc3nccc(-c4cccnc4)n3)c2)cc1,> 10000 nM,–
888 nM,12 nM,6270 nM,4940 nM,CCC(=O)Nc1ccc(C(=O)Nc2ccc(C)c(Nc3nccc(-c4cccnc4)n3)c2)cc1,> 10000 nM,–
934 nM,39 nM,> 10000 nM,> 10000 nM,Cc1ccc(NC(=O)c2ccc(CN(CCN3CCCC3)C(=O)c3cccnc3)cc2)cc1Nc1nccc(-c2cccnc2)n1,> 10000 nM,–
437 nM,112 nM,> 10000 nM,> 10000 nM,Cc1ccc(NC(=O)c2ccc(CN(CCN(C)C)C(=O)C3CC3)cc2)cc1Nc1nccc(-c2cccnc2)n1,> 10000 nM,–
341 nM,14 nM,348 nM,216 nM,Cc1ccc(NC(=O)c2ccc(CNC(=O)c3cccnc3)cc2)cc1Nc1nccc(-c2cccnc2)n1,1120 nM,–
244 nM,160 nM,> 10000 nM,4750 nM,C=CC(=O)NCc1cccc(C(=O)Nc2ccc(C)c(Nc3nccc(-c4cccnc4)n3)c2)c1,> 10000 nM,–
787 nM,166 nM,> 10000 nM,> 10000 nM,Cc1ccc(NC(=O)c2ccc(CN(CCN(C)C)C(=O)c3ccno3)cc2)cc1Nc1nccc(-c2cccnc2)n1,> 10000 nM,–
1100 nM,344 nM,4550 nM,5140 nM,C=CC(=O)N(CCN(CC)CC)Cc1ccc(C(=O)Nc2ccc(C)c(Nc3nccc(-c4cccnc4)n3)c2)cc1,5450 nM,–
61 nM,17 nM,5480 nM,2530 nM,Cc1ccc(NC(=O)c2ccc(CN(CCN(C)C)C(=O)C(C)(C)C)cc2)cc1Nc1nccc(-c2cccnc2)n1,> 10000 nM,–
123 nM,39 nM,8640 nM,6110 nM,Cc1ccc(NC(=O)c2ccc(CN(CCN(C)C)C(=O)C(C)C)cc2)cc1Nc1nccc(-c2cccnc2)n1,> 10000 nM,–
240 nM,100 nM,> 10000 nM,> 10000 nM,Cc1ccc(C(=O)N(CCN(C)C)Cc2ccc(C(=O)Nc3ccc(C)c(Nc4nccc(-c5cccnc5)n4)c3)cc2)cc1,> 10000 nM,–
